Experiments:
Staphylococcus aureus [1] = test: Antibacterial activity against methicillin-resistant Staphylococcus aureus isolate 11 incubated overnight by agar dilution method; type: functional
Procedure, shortened: (§1)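 MIC by agar dilution. Strains were grown overnight in LB broth and diluted, then about 10^4 CFU (2 μL spots) were spotted onto LB agar plates containing test compound at 0.5 to 8 μg mL−1 agar. Plates were incubated overnight at 37 °C and inspected for growth. Clinical MSSA and MRSA isolates came from local hospitals.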

Staphylococcus aureus [2] = test: Antibacterial activity against methicillin-sensitive Staphylococcus aureus isolate 1 incubated overnight by agar dilution method; type: functional; procedure, shortened: as §1
[3] = Stability of the compound in PBS at pH 7.1 at 0.1 mg/ml after 16 hrs by HPLC analysis; type: physicochemical; conditions: buffer, pH 7.1, 16 h
Procedure, shortened: (§2)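 Compound at 0.1 mg mL−1 dissolved in 1 mM PBS at the stated pH. Held at 37 °C for 16 h. Remaining compound and retro-Michael reversion products analysed by HPLC.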

Staphylococcus aureus [4] = test: Antibacterial activity against methicillin-sensitive Staphylococcus aureus isolate 4 incubated overnight by agar dilution method; type: functional; procedure, shortened: as §1
Staphylococcus aureus [5] = test: Antibacterial activity against methicillin-resistant Staphylococcus aureus isolate 10 incubated overnight by agar dilution method; type: functional; procedure, shortened: as §1
Staphylococcus aureus [6] = test: Antibacterial activity against methicillin-resistant Staphylococcus aureus isolate 7 incubated overnight by agar dilution method; type: functional; procedure, shortened: as §1
[7] = Stability of the compound in PBS at pH 5.8 at 0.1 mg/ml after 16 hrs by HPLC analysis; type: physicochemical; conditions: buffer, pH 5.8, 16 h; procedure, shortened: as §2
Staphylococcus aureus [8] = test: Antibacterial activity against Staphylococcus aureus ATCC 29213 incubated overnight by agar dilution method; type: functional; procedure, shortened: as §1
Staphylococcus aureus [9] = test: Antibacterial activity against methicillin-resistant Staphylococcus aureus isolate 9 incubated overnight by agar dilution method; type: functional; procedure, shortened: as §1
Staphylococcus aureus [10] = test: Antibacterial activity against methicillin-resistant Staphylococcus aureus isolate 5 incubated overnight by agar dilution method; type: functional; procedure, shortened: as §1
Staphylococcus aureus [11] = test: Antibacterial activity against methicillin-sensitive Staphylococcus aureus isolate 2 incubated overnight by agar dilution method; type: functional; procedure, shortened: as §1
Staphylococcus aureus [12] = test: Antibacterial activity against methicillin-resistant Staphylococcus aureus isolate 8 incubated overnight by agar dilution method; type: functional; procedure, shortened: as §1
Staphylococcus aureus [13] = test: Antibacterial activity against methicillin-sensitive Staphylococcus aureus isolate 3 incubated overnight by agar dilution method; type: functional; procedure, shortened: as §1
Staphylococcus aureus [14] = test: Antibacterial activity against methicillin-resistant Staphylococcus aureus isolate 6 incubated overnight by agar dilution method; type: functional; procedure, shortened: as §1

C[C@]12C[C@]34C[C@@H]1C[C@H](O2)[C@H]3[C@](C)(CCC(=O)Nc1c(O)ccc(C(=O)O)c1O)C(=O)C[C@@H]4SC(=O)c1ccccc1
Stable: Stability [3] | Stability [7]
2 mg/L: MIC (Staphylococcus aureus [1]) | MIC (Staphylococcus aureus [6]) | MIC (Staphylococcus aureus [10])
1 mg/L: MIC (Staphylococcus aureus [2]) | MIC (Staphylococcus aureus [4]) | MIC (Staphylococcus aureus [5]) | MIC (Staphylococcus aureus [8]) | MIC (Staphylococcus aureus [9]) | MIC (Staphylococcus aureus [11]) | MIC (Staphylococcus aureus [12]) | MIC (Staphylococcus aureus [13]) | MIC (Staphylococcus aureus [14])

CCS[C@H]1CC(=O)[C@@](C)(CCC(=O)Nc2c(O)ccc(C(=O)O)c2O)[C@@H]2[C@@H]3C[C@H]4C[C@]12C[C@]4(C)O3
0.5 mg/L: MIC (Staphylococcus aureus [2]) | MIC (Staphylococcus aureus [8]) | MIC (Staphylococcus aureus [11])
1 mg/L: MIC (Staphylococcus aureus [1]) | MIC (Staphylococcus aureus [4]) | MIC (Staphylococcus aureus [5]) | MIC (Staphylococcus aureus [6]) | MIC (Staphylococcus aureus [9]) | MIC (Staphylococcus aureus [10]) | MIC (Staphylococcus aureus [12]) | MIC (Staphylococcus aureus [13])
2 mg/L: MIC (Staphylococcus aureus [14])
Stable: Stability [3] | Stability [7]

C[C@]12C[C@]34C[C@@H]1C[C@H](O2)[C@H]3[C@](C)(CCC(=O)Nc1c(O)ccc(C(=O)O)c1O)C(=O)C[C@@H]4SC(=O)Cc1ccc(F)cc1
1 mg/L: MIC (Staphylococcus aureus [4]) | MIC (Staphylococcus aureus [11])
4 mg/L: MIC (Staphylococcus aureus [1]) | MIC (Staphylococcus aureus [6])
2 mg/L: MIC (Staphylococcus aureus [2]) | MIC (Staphylococcus aureus [5]) | MIC (Staphylococcus aureus [8]) | MIC (Staphylococcus aureus [9]) | MIC (Staphylococcus aureus [10]) | MIC (Staphylococcus aureus [12]) | MIC (Staphylococcus aureus [13]) | MIC (Staphylococcus aureus [14])

Cc1ccc(S[C@H]2CC(=O)[C@@](C)(CCC(=O)Nc3c(O)ccc(C(=O)O)c3O)[C@@H]3[C@@H]4C[C@H]5C[C@]23C[C@]5(C)O4)cc1
4 mg/L: MIC (Staphylococcus aureus [6]) | MIC (Staphylococcus aureus [8]) | MIC (Staphylococcus aureus [10])
2 mg/L: MIC (Staphylococcus aureus [1]) | MIC (Staphylococcus aureus [2]) | MIC (Staphylococcus aureus [4]) | MIC (Staphylococcus aureus [5]) | MIC (Staphylococcus aureus [9]) | MIC (Staphylococcus aureus [11]) | MIC (Staphylococcus aureus [12]) | MIC (Staphylococcus aureus [13]) | MIC (Staphylococcus aureus [14])

CC(=O)S[C@H]1CC(=O)[C@@](C)(CCC(=O)Nc2c(O)ccc(C(=O)O)c2O)[C@@H]2[C@@H]3C[C@H]4C[C@]12C[C@]4(C)O3
4 mg/L: MIC (Staphylococcus aureus [1]) | MIC (Staphylococcus aureus [6])
2 mg/L: MIC (Staphylococcus aureus [2]) | MIC (Staphylococcus aureus [4]) | MIC (Staphylococcus aureus [5]) | MIC (Staphylococcus aureus [8]) | MIC (Staphylococcus aureus [9]) | MIC (Staphylococcus aureus [10]) | MIC (Staphylococcus aureus [11]) | MIC (Staphylococcus aureus [12]) | MIC (Staphylococcus aureus [13]) | MIC (Staphylococcus aureus [14])

COc1ccc(C(=O)S[C@H]2CC(=O)[C@@](C)(CCC(=O)Nc3c(O)ccc(C(=O)O)c3O)[C@@H]3[C@@H]4C[C@H]5C[C@]23C[C@]5(C)O4)cc1
2 mg/L: MIC (Staphylococcus aureus [1]) | MIC (Staphylococcus aureus [6]) | MIC (Staphylococcus aureus [10])
1 mg/L: MIC (Staphylococcus aureus [2]) | MIC (Staphylococcus aureus [4]) | MIC (Staphylococcus aureus [5]) | MIC (Staphylococcus aureus [8]) | MIC (Staphylococcus aureus [9]) | MIC (Staphylococcus aureus [11]) | MIC (Staphylococcus aureus [12]) | MIC (Staphylococcus aureus [13]) | MIC (Staphylococcus aureus [14])
Stable: Stability [3] | Stability [7]

C=C1C[C@@]23CCC1C[C@@H]2[C@](C)(CCC(=O)Nc1c(O)ccc(C(=O)O)c1O)C(=O)C[C@@H]3SC(C)=O (single isomer, unassigned)
4 mg/L: MIC (Staphylococcus aureus [1]) | MIC (Staphylococcus aureus [8])
Stable: Stability [3] | Stability [7]
2 mg/L: MIC (Staphylococcus aureus [5]) | MIC (Staphylococcus aureus [6]) | MIC (Staphylococcus aureus [9]) | MIC (Staphylococcus aureus [10]) | MIC (Staphylococcus aureus [12]) | MIC (Staphylococcus aureus [14])
1 mg/L: MIC (Staphylococcus aureus [2]) | MIC (Staphylococcus aureus [4]) | MIC (Staphylococcus aureus [11]) | MIC (Staphylococcus aureus [13])

C=C1C[C@@]23CCC1C[C@@H]2[C@](C)(CCC(=O)Nc1c(O)ccc(C(=O)O)c1O)C(=O)C[C@@H]3Sc1ccc(C)cc1 (single isomer, unassigned)
0.5 mg/L: MIC (Staphylococcus aureus [4]) | MIC (Staphylococcus aureus [11]) | MIC (Staphylococcus aureus [13])
1 mg/L: MIC (Staphylococcus aureus [2]) | MIC (Staphylococcus aureus [5]) | MIC (Staphylococcus aureus [9]) | MIC (Staphylococcus aureus [12]) | MIC (Staphylococcus aureus [14])
2 mg/L: MIC (Staphylococcus aureus [1]) | MIC (Staphylococcus aureus [6]) | MIC (Staphylococcus aureus [8]) | MIC (Staphylococcus aureus [10])

C=C1C[C@@]23CCC1C[C@@H]2[C@](C)(CCC(=O)Nc1c(O)ccc(C(=O)O)c1O)C(=O)C[C@@H]3SC(=O)c1ccccc1 (single isomer, unassigned)
4 mg/L: MIC (Staphylococcus aureus [6]) | MIC (Staphylococcus aureus [8])
2 mg/L: MIC (Staphylococcus aureus [1]) | MIC (Staphylococcus aureus [9]) | MIC (Staphylococcus aureus [10]) | MIC (Staphylococcus aureus [12]) | MIC (Staphylococcus aureus [14])
1 mg/L: MIC (Staphylococcus aureus [2]) | MIC (Staphylococcus aureus [4]) | MIC (Staphylococcus aureus [5]) | MIC (Staphylococcus aureus [11]) | MIC (Staphylococcus aureus [13])

C=C1C[C@@]23CCC1C[C@@H]2[C@](C)(CCC(=O)Nc1c(O)ccc(C(=O)O)c1O)C(=O)C[C@@H]3SC(=O)Cc1ccc(F)cc1 (single isomer, unassigned)
0.5 mg/L: MIC (Staphylococcus aureus [4])
4 mg/L: MIC (Staphylococcus aureus [1]) | MIC (Staphylococcus aureus [6]) | MIC (Staphylococcus aureus [8])
1 mg/L: MIC (Staphylococcus aureus [2]) | MIC (Staphylococcus aureus [5]) | MIC (Staphylococcus aureus [9]) | MIC (Staphylococcus aureus [11]) | MIC (Staphylococcus aureus [12]) | MIC (Staphylococcus aureus [13])
2 mg/L: MIC (Staphylococcus aureus [10]) | MIC (Staphylococcus aureus [14])

CC(=O)NC[C@H]1CN(c2ccc(N3CCOCC3)c(F)c2)C(=O)O1 [LINEZOLID]
1 mg/L: MIC (Staphylococcus aureus [1]) | MIC (Staphylococcus aureus [2]) | MIC (Staphylococcus aureus [4]) | MIC (Staphylococcus aureus [5]) | MIC (Staphylococcus aureus [6]) | MIC (Staphylococcus aureus [8]) | MIC (Staphylococcus aureus [9]) | MIC (Staphylococcus aureus [10]) | MIC (Staphylococcus aureus [11]) | MIC (Staphylococcus aureus [12]) | MIC (Staphylococcus aureus [13]) | MIC (Staphylococcus aureus [14])

C=C1C[C@@]23C=CC(=O)[C@@](C)(CCC(=O)Nc4c(O)ccc(C(=O)O)c4O)[C@@H]2C[C@@H]1CC3 [PLATENCIN]
1 mg/L: MIC (Staphylococcus aureus [1]) | MIC (Staphylococcus aureus [2]) | MIC (Staphylococcus aureus [4]) | MIC (Staphylococcus aureus [5]) | MIC (Staphylococcus aureus [6]) | MIC (Staphylococcus aureus [8]) | MIC (Staphylococcus aureus [9]) | MIC (Staphylococcus aureus [10]) | MIC (Staphylococcus aureus [11]) | MIC (Staphylococcus aureus [12]) | MIC (Staphylococcus aureus [13]) | MIC (Staphylococcus aureus [14])
